Reference: ChEMBL document CHEMBL1156799, “Synthesis and biological evaluation of N-hydroxyphenylacrylamides and N-hydroxypyridin-2-ylacrylamides as novel histone deacetylase inhibitors” (J Med Chem, 2010)

Assays:
[1] = Metabolic stability in mouse liver microsomes assessed as half life; type: ADME, Microsome
[2] = Metabolic stability in human hepatic microsomes at 1 uM after 30 mins at 37 degC; type: ADME; details: liver microsomes, read-out: Stability
In short: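 Compound at 1 μM preincubated 10 min at 37 °C in potassium phosphate buffer pH 7.4 with 0.5 mg/mL human or mouse hepatic microsomes; NADP/G6P/G6P-DH cofactor mix added; samples at 0 and 30 min analysed by LC-MS/MS (MRM, verapamil internal standard); % remaining = area 30 min/area 0 min × 100.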

[3] = Metabolic stability in mouse hepatic microsomes at 1 uM after 30 mins at 37 degC; details: liver microsomes
Mus musculus [4] = assay: Volume of distribution at steady state in CD1 mouse at 5 mg/kg, iv; details: in vivo
[5] = Oral bioavailability in CD1 mouse at 15 mg/kg; type: ADME, organism-based; details: in vivo
In short: (§1)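 Mice dosed orally by gavage at 15 mg/kg, compound in water at 3 mg/mL of the base; iv comparison dose 5 mg/kg in normal saline; 27-30 animals per group; plasma from serial blood samples, protein-precipitated, kept at -80 °C, quantified by LC/MS/MS.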

[6] = AUC (0 to 24 hrs) in CD1 mouse at 5 mg/kg, iv; type: ADME, organism-based; design: time < 24 hr, dose 5 mg/kg, route intravenous; details: plasma
In short: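 Mice given single iv dose of 5 mg/kg, compound in normal saline at 1 mg/mL as rapid bolus; 27-30 animals per group; blood sampled at several times after dosing, plasma separated by centrifugation, proteins precipitated, stored -80 °C, analysed by LC/MS/MS (ESI).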

[7] = Half life in CD1 mouse at 15 mg/kg, po; type: ADME, organism-based; design: dose 15 mg/kg, route oral; details: in vivo; in short: as §1
[8] = Clearance in CD1 mouse at 5 mg/kg, iv; details: in vivo
[9] = AUC (0 to infinity) in CD1 mouse at 5 mg/kg, iv; type: ADME, organism-based; design: time infinity, dose 5 mg/kg, route intravenous; details: plasma
Mus musculus [10] = species: Mus musculus; assay: Hepatic blood flow in mouse; type: ADME, organism-based, Liver
in vitro = details: human, liver microsomes

| remaining at 0.5 h, 1 µM [2] [%] | remaining at 0.5 h, 1 µM [3] [%] | Vdss (Mus musculus [4]) [L/kg] | bioavailability [5] [%] | half-life [7] [h] | clearance [8] [mL/min/kg] | AUC(0-inf) [9] [ng·h/mL] | SMILES | further results |
| --- | --- | --- | --- | --- | --- | --- | --- | --- |
| 33 | 9.1 | – | – | – | – | – | CN1CCN(c2ccc(C(=O)/C=C/c3ccc(/C=C/C(=O)NO)cc3)cc2)CC1 | – |
| 93 | 53 | 11.7 | 4.5 | 5.55 | 55.8 | 1490 | CN1CCN(Cc2ccccc2C(=O)/C=C/c2ccc(/C=C/C(=O)NO)nc2)CC1 | – |
| 44 | 33 | – | – | – | – | – | CN1CCN(Cc2ccc(C(=O)/C=C/c3cccc(/C=C/C(=O)NO)c3)cc2)CC1 | – |
| 38 | 34 | 5.4 | 18.1 | 2 | 119 | 698 | CN1CCN(c2ccccc2C(=O)/C=C/c2ccc(/C=C/C(=O)NO)cc2)CC1 | – |
| 32 | 46 | 28.4 | 3.9 | 6.7 | 113 | 736 | CN1CCN(Cc2cccc(C(=O)/C=C/c3ccc(/C=C/C(=O)NO)nc3)c2)CC1 | – |
| 61 | 17 | – | – | – | – | – | CN1CCN(Cc2ccc(C(=O)/C=C/c3ccc(/C=C/C(=O)NO)cc3)cc2)CC1 | – |
| 39 | 25 | – | – | – | – | – | CN1CCN(Cc2cccc(C(=O)/C=C/c3cccc(/C=C/C(=O)NO)c3)c2)CC1 | – |
| 44 | 6.2 | – | – | – | – | – | CN1CCN(c2cccc(C(=O)/C=C/c3ccc(/C=C/C(=O)NO)cc3)c2)CC1 | – |
| 23 | 17 | – | – | – | – | – | CN1CCN(Cc2cccc(C(=O)/C=C/c3ccc(/C=C/C(=O)NO)cc3)c2)CC1 | – |
| 47 | 56 | 31.9 | 5.5 | 9.7 | 79.2 | 1050 | CN1CCN(Cc2ccc(C(=O)/C=C/c3ccc(/C=C/C(=O)NO)nc3)cc2)CC1 | – |
| 62 | 44 | – | – | – | – | – | CN1CCN(c2ccccc2C(=O)/C=C/c2cccc(/C=C/C(=O)NO)c2)CC1 | – |
| 55 | 7.2 | – | – | – | – | – | CN1CCN(c2cccc(C(=O)/C=C/c3cccc(/C=C/C(=O)NO)c3)c2)CC1 | – |
| 58 | 57 | 13.9 | 2.9 | 8.6 | 44 | 1900 | CN1CCN(c2ccccc2C(=O)/C=C/c2cccc(/C=C/C(=O)NO)n2)CC1 | – |
| 62 | 35 | 20.1 | 3.1 | 8.27 | 98 | 849 | CN1CCN(Cc2ccccc2C(=O)/C=C/c2cccc(/C=C/C(=O)NO)c2)CC1 | – |
| 65 | 61 | 2.1 | 6.3 | 2.3 | 59.7 | 1400 | CN1CCN(c2ccccc2C(=O)/C=C/c2ccc(/C=C/C(=O)NO)nc2)CC1 | – |
| 56 | 4.2 | – | – | – | – | – | CN1CCN(Cc2ccccc2C(=O)/C=C/c2ccc(/C=C/C(=O)NO)cc2)CC1 | – |
| 40 | 5.9 | – | – | – | – | – | CN1CCN(c2ccc(C(=O)/C=C/c3cccc(/C=C/C(=O)NO)c3)cc2)CC1 | – |
| 67 | 40 | – | – | – | – | – | CN1CCN(Cc2ccccc2C(=O)/C=C/c2cccc(/C=C/C(=O)NO)n2)CC1 | – |

More lines, now with the values behind:

| SMILES | remaining at 0.5 h, 1 µM [2] [%] | remaining at 0.5 h, 1 µM [3] [%] | Vdss (Mus musculus [4]) [L/kg] | bioavailability [5] [%] | half-life [7] [h] | clearance [8] [mL/min/kg] | AUC(0-inf) [9] [ng·h/mL] | further results |
| --- | --- | --- | --- | --- | --- | --- | --- | --- |
| O=C(/C=C/c1ccc2c(c1)nc(CCc1ccccc1)n2CCN1CCCC1)NO | – | – | – | – | – | – | – | half-life [1]: 0.05 h |
| CN1CCN(Cc2ccc(C(=O)/C=C/c3cccc(/C=C/C(=O)NO)n3)cc2)CC1 | 51 | 46 | 16.07 | 2.6 | 7.3 | 29.2 | – | AUC(0-t) at 24 h [6]: 2520 ng·h/mL |
| O=C(/C=C/c1cccc(/C=C/C(=O)c2ccccc2)c1)NO | 9 | 6 | – | – | – | – | – | – |
| O=C(/C=C/c1cccc(/C=C/C(=O)c2ccccc2)n1)NO | 38 | 11 | – | – | – | – | – | – |
| CN1CCN(Cc2cccc(C(=O)/C=C/c3cccc(/C=C/C(=O)NO)n3)c2)CC1 | 45 | 40 | – | – | – | – | – | – |
| CN1CCN(c2ccc(C(=O)/C=C/c3cccc(/C=C/C(=O)NO)n3)cc2)CC1 | 35 | 19 | – | – | – | – | – | – |
| CN1CCN(c2ccc(C(=O)/C=C/c3ccc(/C=C/C(=O)NO)nc3)cc2)CC1 | 43 | 3.8 | – | – | – | – | – | – |
| CN1CCN(c2cccc(C(=O)/C=C/c3ccc(/C=C/C(=O)NO)nc3)c2)CC1 | 41 | 20 | – | – | – | – | – | – |
| CN1CCN(c2cccc(C(=O)/C=C/c3cccc(/C=C/C(=O)NO)n3)c2)CC1 | 35 | 29 | 18.3 | 2 | 8.5 | 55.3 | 1510 | – |
| O=C(/C=C/c1cc(/C=C/C(=O)c2ccccc2)ccn1)NO | 16 | 14 | – | – | – | – | – | – |
| O=C(/C=C/c1ccc(/C=C/C(=O)c2ccccc2)cc1)NO | 5 | 2 | – | – | – | – | – | – |
| O=C(/C=C/c1ccc(/C=C/C(=O)c2ccccc2)cn1)NO | 14 | 6 | – | – | – | – | – | – |
| O=C(/C=C/c1cccc(S(=O)(=O)Nc2ccccc2)c1)NO [BELINOSTAT] | – | – | 5.03 | 6.66 | 1.21 | 193 | 431 | – |
| Cc1[nH]c2ccccc2c1CCNCc1ccc(/C=C/C(=O)NO)cc1 [PANOBINOSTAT] | – | – | 15.1 | 4.6 | 1.37 | 305 | 273 | – |
| O=C(CCCCCCC(=O)Nc1ccccc1)NO [VORINOSTAT] | – | – | 1.2 | 12.1 | 0.5 | 127 | 657 | LBF (Mus musculus [10]): 90 mL/min/kg; half-life (in vitro): 1 h; half-life [1]: 0.467 h |
